Values after ≈ are worked out from the molar mass of the structure shown. Blank lines part the entries; values can stand above or below the molecule they belong to. Active and inactive are the calls of the source. The calls are words filed in the database; no cut-off is given here. Square brackets hold non-standard residues; d marks the D form. Peptide text beside a SMILES is read from it. dPhe(4-Cl) = N[C@H](Cc1ccc(Cl)cc1)C(=O)O; d2Nal = N[C@H](Cc1ccc2ccccc2c1)C(=O)O; dCit = NC(=O)NCCC[C@@H](N)C(=O)O; d3Pal = N[C@H](Cc1cccnc1)C(=O)O
How the values were obtained:
[1] = Half life in Wistar rat at 0.5 mg/kg, iv by LC-MS/MS analysis; format: ADME, organism-based; details: in vivo
[2] = molecular target: T1, Gonadotropin-releasing hormone receptor (Homo sapiens, UniProt P30968); assay: Antagonist activity at human GnRH receptor expressed in CHO-K1 cells assessed as inhibition of buserelin-induced response preincubated for 20 mins followed by buserelin addition and measured after 60 mins by TR-FRET assay; format: cell-based
T1 sequence (P30968 whole entry): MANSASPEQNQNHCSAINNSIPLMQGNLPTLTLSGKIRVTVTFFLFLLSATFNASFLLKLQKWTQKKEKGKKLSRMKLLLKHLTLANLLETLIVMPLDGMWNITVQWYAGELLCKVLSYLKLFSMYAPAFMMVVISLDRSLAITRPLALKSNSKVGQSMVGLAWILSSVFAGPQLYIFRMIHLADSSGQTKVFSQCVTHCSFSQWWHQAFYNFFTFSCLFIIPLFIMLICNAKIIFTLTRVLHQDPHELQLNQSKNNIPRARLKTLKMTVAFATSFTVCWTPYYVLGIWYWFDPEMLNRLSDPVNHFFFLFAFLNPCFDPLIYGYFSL

[3] = molecular target: T2, Gonadotropin-releasing hormone receptor (Rattus norvegicus, UniProt P30969); assay: Antagonist activity at rat GnRH receptor expressed in CHO-K1 cells assessed as inhibition of LHRH-induced response preincubated for 20 mins followed by LHRH addition and measured after 60 mins by TR-FRET assay; format: cell-based
T2 sequence (P30969 whole entry): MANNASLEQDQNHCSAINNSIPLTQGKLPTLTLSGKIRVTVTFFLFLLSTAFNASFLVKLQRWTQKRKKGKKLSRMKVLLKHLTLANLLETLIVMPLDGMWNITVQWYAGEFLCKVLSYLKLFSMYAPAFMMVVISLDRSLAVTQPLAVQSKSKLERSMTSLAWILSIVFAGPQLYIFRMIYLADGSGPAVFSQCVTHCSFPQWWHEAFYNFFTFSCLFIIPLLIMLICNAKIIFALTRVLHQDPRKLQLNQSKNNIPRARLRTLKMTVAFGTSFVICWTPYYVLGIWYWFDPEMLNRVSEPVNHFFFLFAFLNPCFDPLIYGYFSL
Procedure, shortened: (§1)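 Frozen rat-receptor cells: thawed, seeded overnight in serum-containing Ham's F12, Accutase-harvested, resuspended in serum-free medium with IP1-d2, 1 h at 37 °C. 1.0 × 10^4 cells/well, 20 min compound preincubation at rt, then 1× EC80 LHRH or buserelin in HEPES stimulation buffer pH 7.4 for 60 min at 37 °C. Tb-anti-IP1 lysis (1:38), HTRF read 60 min later.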

[4] = Clearance in Wistar rat at 0.5 mg/kg, iv by LC-MS/MS analysis; format: ADME, organism-based; details: in vivo; for clearance: Wistar
[5] = Intrinsic clearance in Han Wistar rat hepatocytes at 1 uM measured up to 90 mins by LC/MS/MS analysis; format: ADME, cell-based, Hepatocyte; details: for CLint scaled at 1 µM: Han Wistar, read-out: CLH (converted)
[6] = molecular target: T1, Gonadotropin-releasing hormone receptor; assay: Antagonist activity at human GnRH receptor expressed in CHO-K1 cells assessed as inhibition of LHRH-induced response preincubated for 20 mins followed by LHRH addition and measured after 60 mins by TR-FRET assay; format: cell-based
[7] = molecular target: T3, Gonadotropin-releasing hormone receptor (Homo sapiens) (UniProt P30968); assay: Inhibition of Tag-lite green-labeled agonist binding to terbium fluorophore-labeled human N-terminal SNAP-tag GnRh receptor expressed in HEK293 cells assessed as association rate constant by TR-FRET assay; format: cell-based; details: filed as antagonist
T3 sequence (whole entry): T1 sequence (P30968 whole entry)
Procedure, shortened: (§2)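 Kinetic competition at rt: tracer at 10 nM final with compound, Tb-hGnRH-R cells injected in the reader. TR-FRET read at time zero and every 21 s. Baseline-subtracted traces fitted with the Motulsky–Mahan competitive kinetics model. At least two independent experiments, two replicates each.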

[8] = molecular target: T3, Gonadotropin-releasing hormone receptor (Homo sapiens); assay: Inhibition of Tag-lite green-labeled agonist binding to terbium fluorophore-labeled human N-terminal SNAP-tag GnRh receptor expressed in HEK293 cells assessed as dissociation rate constant by TR-FRET assay; format: cell-based; details: filed as antagonist; procedure, shortened: as §2
Rattus norvegicus [9] = assay: Suppression of ovariectomized-induced increase in plasma luteinizing hormone level in Wistar Han rat at 0.1 mg/kg, sc measured up to 24 hrs; format: functional, organism-based; details: time hrs <=24
[10] = molecular target: T1, Gonadotropin-releasing hormone receptor; assay: Inhibition of Tag-lite green-labeled agonist binding to terbium fluorophore-labeled human N-terminal SNAP-tag GnRh receptor expressed in HEK293 cells assessed as equilibrium dissociation constant by TR-FRET assay; format: cell-based
[11] = molecular target: T3, Gonadotropin-releasing hormone receptor (Homo sapiens); assay: Inhibition of Tag-lite green-labeled agonist binding to terbium fluorophore-labeled human N-terminal SNAP-tag GnRh receptor expressed in HEK293 cells assessed as residence time by TR-FRET assay; format: cell-based; details: filed as antagonist; procedure, shortened: as §2
[12] = molecular target: T1, Gonadotropin-releasing hormone receptor; assay: Inhibition of Tag-lite green-labeled agonist binding to terbium fluorophore-labeled human N-terminal SNAP-tag GnRh receptor expressed in HEK293 cells assessed as dissociation constant by TR-FRET assay; format: cell-based
Rattus norvegicus [13] = assay: Suppression of ovariectomized-induced increase in plasma luteinizing hormone level in po dosed Wistar Han rat measured up to 24 hrs; format: functional; details: time hrs <=24
Procedure, shortened: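 Ovariectomized rats given single oral doses, range 1 to 30 mg/kg. Plasma LH followed over time, with cetrorelix at 0.1 mg/kg sc as reference. ED50 calculated from the dose-response.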

[14] = molecular target: T2, Gonadotropin-releasing hormone receptor; assay: Antagonist activity at rat GnRH receptor expressed in CHO-K1 cells assessed as inhibition of buserelin-induced response preincubated for 20 mins followed by buserelin addition and measured after 60 mins by TR-FRET assay; format: cell-based; procedure, shortened: as §1
[15] = Aqueous solubility of compound at pH 6.5 incubated for 24 hrs under shaking condition by HPLC-MS/MS analysis; format: physicochemical; details: aqueous solution
Procedure, shortened: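 Compound from 1 mM DMSO solution, pH 6.5 buffer added, shaken 24 h at rt. Filtered, dissolved compound quantified by HPLC-MS/MS.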

[16] = Lipophilicity, log D of the compound in pH 7.5 MeCN/H2O solution by reversed-phase HPLC analysis; format: physicochemical
Procedure, shortened: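 Indirect reversed-phase HPLC at pH 7.5, calibrated with n-alkan-2-ones C3–C16. Compounds applied as 0.67 mM DMSO stocks in MeCN/H2O (1:1).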

[17] = molecular target: Voltage-gated inwardly rectifying potassium channel KCNH2 (Homo sapiens, UniProt Q12809); assay: Inhibition of human ERG expressed in HEK293 cells assessed as reduction in channel inward tail current by whole cell voltage clamp assay; format: cell-based
Voltage-gated inwardly rectifying potassium channel KCNH2, sequence (Q12809 whole entry): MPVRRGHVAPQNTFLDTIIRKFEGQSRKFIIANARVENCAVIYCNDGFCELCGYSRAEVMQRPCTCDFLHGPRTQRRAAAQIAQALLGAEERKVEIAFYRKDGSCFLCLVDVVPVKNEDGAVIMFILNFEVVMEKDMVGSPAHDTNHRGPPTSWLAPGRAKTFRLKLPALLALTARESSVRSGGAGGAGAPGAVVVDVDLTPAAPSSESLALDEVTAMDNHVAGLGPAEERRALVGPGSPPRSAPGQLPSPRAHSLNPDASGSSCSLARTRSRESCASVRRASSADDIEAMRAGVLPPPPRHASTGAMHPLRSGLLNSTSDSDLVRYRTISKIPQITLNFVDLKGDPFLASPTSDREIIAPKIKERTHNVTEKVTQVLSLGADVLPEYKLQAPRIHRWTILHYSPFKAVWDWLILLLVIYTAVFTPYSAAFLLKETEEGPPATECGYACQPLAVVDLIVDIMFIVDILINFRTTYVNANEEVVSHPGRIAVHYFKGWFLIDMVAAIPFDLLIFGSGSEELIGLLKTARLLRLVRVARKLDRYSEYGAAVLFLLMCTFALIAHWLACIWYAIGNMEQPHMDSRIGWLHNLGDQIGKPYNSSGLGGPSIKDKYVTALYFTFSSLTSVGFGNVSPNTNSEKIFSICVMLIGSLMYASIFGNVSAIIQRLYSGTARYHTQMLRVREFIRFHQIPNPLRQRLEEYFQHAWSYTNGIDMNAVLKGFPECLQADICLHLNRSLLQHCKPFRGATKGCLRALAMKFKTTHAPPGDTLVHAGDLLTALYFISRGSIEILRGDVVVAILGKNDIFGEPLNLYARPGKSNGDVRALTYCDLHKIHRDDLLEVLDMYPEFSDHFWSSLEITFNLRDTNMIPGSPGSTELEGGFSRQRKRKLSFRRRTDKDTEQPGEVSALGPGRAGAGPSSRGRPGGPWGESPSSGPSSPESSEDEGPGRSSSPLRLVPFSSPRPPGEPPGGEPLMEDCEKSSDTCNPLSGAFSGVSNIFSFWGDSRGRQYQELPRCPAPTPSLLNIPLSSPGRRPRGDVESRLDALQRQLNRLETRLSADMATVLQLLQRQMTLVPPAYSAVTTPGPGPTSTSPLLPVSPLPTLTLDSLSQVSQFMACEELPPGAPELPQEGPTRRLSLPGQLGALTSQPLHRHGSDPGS

Rattus norvegicus [18] = assay: Suppression of ovariectomized-induced increase in plasma luteinizing hormone level in Wistar Han rat at 30 mg/kg, ip measured after 1 hr relative to control; format: functional
Procedure, shortened: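 Ovariectomized rats given a single intraperitoneal injection at 30 mg/kg. Plasma LH measured 1 h later and compared with vehicle-treated animals.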

[19] = Oral bioavailability in Wistar rat at 2 mg/kg by LC-MS/MS analysis; format: ADME, organism-based; details: in vivo

Compound: CC(=O)N[C@H](Cc1ccc2ccccc2c1)C(=O)N[C@H](Cc1ccc(Cl)cc1)C(=O)N[C@H](Cc1cccnc1)C(=O)N[C@@H](CO)C(=O)N[C@@H](Cc1ccc(O)cc1)C(=O)N[C@H](CCCNC(N)=O)C(=O)N[C@@H](CC(C)C)C(=O)N[C@@H](CCCNC(=N)N)C(=O)N1CCC[C@H]1C(=O)N[C@H](C)C(N)=O [CETRORELIX] (Ac-[d2Nal][dPhe(4-Cl)][d3Pal]SY[dCit]LRP[dA]-NH2)
- K [7]: 3.57 10^6/M/s
- K [8]: 1 10^-5/s
- Activity (Rattus norvegicus [9]): Active
- Kd [10]: 0.135 nM
- TIME [11]: 0.583 h
- Kd [12]: 0.0017 nM

Compound: O=C(NCc1ncccc1Cl)c1ccc2c(c1)C1(CCS(=O)(=O)CC1)C(C1CC1)N2S(=O)(=O)c1ccc(F)cc1 (stereo in doubt; 4a) [listing 1 of 2 here]
- Activity (Rattus norvegicus [13]): Dose-dependent effect

Compound: COc1cccc(-c2c(C)n(Cc3c(F)cccc3C(F)(F)F)c(=O)n(C[C@H](NCCCC(=O)O)c3ccccc3)c2=O)c1F [ELAGOLIX SODIUM]
- K [7]: 2.06 10^5/M/s
- K [8]: 3.3 10^-4/s
- Kd [10]: 1.19 nM
- TIME [11]: 1.27 h
- Kd [12]: 3.21 nM

Compound: O=C(NCc1ncccc1Cl)c1ccc2c(c1)C1(CCS(=O)(=O)CC1)C(C1CC1)N2S(=O)(=O)c1ccc(F)cc1 (stereo in doubt; 4a) [listing 2 of 2 here]
- chromatographic logD [16]: 3
- IC50 ([3]; cho-k1): 40 nM
- ED50 (Rattus norvegicus [13]): 5.5 mg/kg
- IC50 [6]: 60 nM

Second part, led by results:

- half-life [1]: 8.1 h
- IC50 [2]: 172 nM
- IC50 ([3]; cho-k1): 27 nM
- clearance [4]: 23.3 mL/min/kg
- CLint scaled at 1 µM [5]: 33.3 mL/min/kg
- IC50 [6]: 99 nM
Compound: CC1N(S(=O)(=O)c2ccc(F)cc2)c2ccc(C(=O)NCc3ccccc3Cl)cc2C12CCNCC2 (stereo in doubt)

- half-life [1]: 0.82 h
- IC50 [2]: 99 nM
- IC50 [3]: 29 nM
- IC50 [14]: 34 nM
- CL ([4]; 0.5 mg/kg): 78.3 mL/min/kg
- CLH ([5]; 1.5 h, 1 µM): 46.7 mL/min/kg
- IC50 [6]: 41 nM
Compound: COc1ccc(S(=O)(=O)N2c3ccc(C(=O)NCc4ccccc4Cl)cc3C3(CCN(C(C)=O)CC3)C2C)cc1 (stereo in doubt; form 2)

- solubility at 24 h [15]: 271 µg/mL (≈ 513 µM)
- IC50 ([2]; cho-k1): 172 nM
- chromatographic logD [16]: 2.8
- IC50 [3]: 27 nM
- bioavailability [19]: < 2%
- IC50 ([6]; cho-k1): 99 nM
Compound: CC1N(S(=O)(=O)c2ccc(F)cc2)c2ccc(C(=O)NCc3ccccc3Cl)cc2C12CCNCC2 (stereo in doubt; 3a)
- IC50 [17]: 1100 nM
- Activity (Rattus norvegicus [18]): 74%

- half-life [1]: 2.1 h
- IC50 [3]: 40 nM
- clearance [4]: 30 mL/min/kg
- CLint scaled at 1 µM [5]: 4.17 mL/min/kg
- bioavailability [19]: 27%
- IC50 [6]: 60 nM
Compound: O=C(NCc1ncccc1Cl)c1ccc2c(c1)C1(CCS(=O)(=O)CC1)C(C1CC1)N2S(=O)(=O)c1ccc(F)cc1 (stereo in doubt)

Reference: ChEMBL document CHEMBL4673248, “Discovery and Characterization of BAY 1214784, an Orally Available Spiroindoline Derivative Acting as a Potent and Selective Antagonist of the Human Gonadotropin-Releasing Hormone Receptor as Proven in a First-In-Human Study in Postmenopausal Women” (J Med Chem, 2020)
